Source: PubChem BioAssay (several laboratories)
Cardio protect – protects H9c2 cardiomyocytes from peroxide injury | AID 588492 | protection from H2O2 cell death, % at 20 µM | 0.63% of 360,000 active | H2O2 injury protection, ATPLite, 2 h;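 active = compounds giving at least 50% protection of heart cells from peroxide-induced death in the single-dose screen, raw or plate-pattern-corrected value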
Myeloid diff 2 – promotes myeloid progenitor differentiation; ER-HoxA9 myeloid progenitors, lysozyme-GFP differentiation, flow cytometry; calls only at 10 µM; 1% of 360,000 active; AID 624256;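 active = normalized GFP-positive differentiation at or above the plate's own cutoff, the solvent-only control mean plus 3 SD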;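 note: cells exposed to compound for four days before flow analysis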
DSG3 Ab inh – human desmoglein-3 autoantibody binding inhibition; P32926; AID 588358; DSG3-coupled beads, scFv-anti-DSG3-GFP binding, flow cytometry; hits give low values; 0.48% of 310,000 active; binding (percent of control), % at 10 µM;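 active = binding more than 3 SD below its plate's average and above zero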;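 note: hits lower antibody fragment binding to DSG3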
SENP1 FRET inh – SENP1 (human) catalytic domain inhibition; Q9P0U3; recombinant SENP1 catalytic domain, CyPet-SUMO1-YPet FRET cleavage; inhibition, % at 10 µM; 0.21% of 360,000 active; AID 624204;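 active = inhibition at least 30% at 10 µM, raw YFP signal under a set limit, fluorescence ratio 0.5 to 1.5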
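Test system: human SENP1 catalytic domain; medium: Tris pH 8 buffer plus EDTA, NaCl, BME, BSA, NP40, catalase; incubation: 50 min reaction at room temperature; technique: FRET, CFP and YFP emission; controls: no-enzyme low control and enzyme-plus-DMSO high control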
HNF4A DNA FP – change in binding of human HNF4 alpha to DNA | HNF4a-FITC DNA binding, fluorescence polarization, 1 h | activity change, % at 10 µM | 0.3% of 360,000 active; in the data active = activity change above about 30%, passing the limit was not always enough
Granule exo inh – lytic granule exocytosis inhibition; inhibition, % at 10 µM; AID 651702; TALL-104 LAMP-1 surface exposure, flow cytometry; cells stimulated with thapsigargin and PMA; 0.66% of 360,000 active;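 active = inhibition above about 55%, limit read from the data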
Myeloid diff CP1 – compounds promoting myeloid differentiation | 2% of 2,300 active | AID 651706 | shares compounds with Myeloid diff 2 | calls only | ER-HoxA9 myeloid progenitors, GFP/Mac1 double-positive flow;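 active = share of green or green-and-red cells above 9 and 9% in run 1 or 4 and 3% in run 2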
GFP autofluor – flagged as fluorescent in myeloid differentiation counter-screen. shares compounds with Myeloid diff 2. ER-HoxA9 myeloid progenitors, no estrogen, GFP autofluorescence flow cytometry; vehicle wells 0%, positive control 100%. fluorescence response, % (test concentration not listed). 7.4% of 2,300 active;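 active = over 5% cells positive for green fluorescent reporter, or over 2% positive for both it and APC stain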
A number is an active result; – = inactive; ? = inconclusive; · = not tested or not shown; + = active, no number. Sampled rows, rich in hits. Any-hit rate of the full collection: about 3%.

SMILES	Cardio protect	Myeloid diff 2	DSG3 Ab inh	SENP1 FRET inh	HNF4A DNA FP	Granule exo inh	Myeloid diff CP1	GFP autofluor
O=C(CCC(C(=O)c1ccccc1)c1ccccc1)c1ccccc1 (centres undefined)	–	–	–	–	–	–	·	·
O=C(Oc1ccnc2cc(Cl)ccc12)N1CCOCC1	–	–	–	–	–	–	–	–
Cn1cc(-c2cccc(C(F)(F)F)c2)cc(C#N)c1=O	–	+	–	–	–	–	–	–
Cc1cccc(NC(=S)NC(NC(=O)OCc2ccccc2)C(Cl)(Cl)Cl)c1 (centres undefined)	–	–	–	–	–	–	–	–
CN(C)c1ccc(C=c2c3cc([N+](=O)[O-])ccc3n3c2cc(-c2ccccc2)[n+]3C)cc1	–	?	–	–	–	–	·	·
CC(=O)Nc1ccc(CC(=O)NCCC(c2ccccc2)c2ccccc2)cc1	–	+	–	–	–	–	–	–
CC(=O)NN1C(=O)/C(=C\c2ccccc2)SC1=S	–	–	–	–	–	–	·	·
Cc1[nH]nc2c1C(c1ccc(F)cc1)C(C#N)=C(N)O2 (centres undefined)	–	–	·	–	–	–	·	·
CSc1ncnc2c1ncn2CCCN1CCN(Cc2c(C)cc(C)cc2C)CC1	–	–	·	–	–	–	·	·
O=C1CCCC/C=C\C[C@H](CC(=O)N(CCO)Cc2ccccc2)C(=O)N2CCC[C@@H]2CO1	–	–	–	–	–	–	·	·
Cc1cc(C)c(S(=O)(=O)c2ccccc2)c(N2CCOCC2)n1	–	–	–	–	–	–	·	·
CC(C)C(=O)N(Nc1nc2ccccc2s1)C(=O)C(C)C	–	+	–	–	–	–	–	–
Cc1cc(OC(C)C(=O)N(Cc2ccco2)C2CCS(=O)(=O)C2)cc(C)c1Cl (centres undefined)	–	–	–	–	–	–	·	·
COc1ccc(/C=C2\SC(=O)N(CC(=O)NC3C=CS(=O)(=O)C3)C2=O)cc1 (centres undefined)	–	–	–	–	–	–	·	·
O=C(CN1C(=O)S/C(=C\C=C\c2ccccc2)C1=O)Nc1ccccc1C(=O)O	–	–	–	–	–	–	·	·
CC(=O)OCC(=O)C1(O)CCC2C3CC(C)C4=CC(=O)C=CC4(C)C3=CCC21C (centres undefined)	–	–	–	–	–	–	·	·
COc1ccc(N2CCN(Cc3nc(N)nc(Nc4ccccc4OC)n3)CC2)cc1	–	–	–	–	–	–	·	·
O=C(c1ccco1)N1CC2(CC(c3ccc(Cl)cc3)=NO2)CN1Cc1ccc(Br)cc1 (centres undefined)	–	–	–	–	–	–	–	–
O=C(Nc1cccnc1Cl)c1ccc2c(Cl)c3c(nc2c1)CCC3	–	–	–	–	–	–	·	·
COc1ccc2[nH]c3c(c2c1)CCNC3c1ccc([N+](=O)[O-])o1 (centres undefined)	60.5	+	–	–	–	–	–	98.6
COc1ccc(NC(=O)N2CCCC2C(=O)NCCc2ccccc2)cc1 (centres undefined)	–	–	–	–	–	–	–	–
COc1ccc(/C=C2\SC(=S)N(CCC(=O)NC3CCCC3)C2=O)cc1OC	–	–	–	–	–	–	–	–
COc1cccc(N=C2SC(C(=O)Nc3ccccc3F)CC(=O)N2C)c1 (centres undefined)	–	–	–	–	–	–	·	·
Cc1nc([N+](=O)[O-])cn1CC(=O)Nc1ccc([N+](=O)[O-])cc1	–	–	–	–	–	–	·	·
O=C(NNC1=Nc2cccc3cccc1c23)c1ccc(Br)cc1	–	+	·	–	–	–	–	12.4
SMILES	Cardio protect	Myeloid diff 2	DSG3 Ab inh	SENP1 FRET inh	HNF4A DNA FP	Granule exo inh	Myeloid diff CP1	GFP autofluor
COc1ccc(NC(=O)c2cccnc2)cc1	–	–	–	–	–	–	·	·
COc1ccc(OC)c(-n2c(O)cnc2Nc2nc(C)cc(C)n2)c1	–	–	·	–	–	–	–	–
O=C(Cc1ccccc1)N/N=C/c1cc(Br)c(Br)o1	–	–	–	–	–	–	–	–
Cc1ccc(C(=O)NN2C(=O)/C(=C/c3cn(C)c4ccccc34)SC2=S)cc1	–	–	–	–	–	–	·	·
Cc1ccc(/C=C/c2nnc(-c3cccs3)o2)cc1	–	–	70	–	–	–	–	–
CCOCCCNC(=S)N1CCCN(c2nc3cc(C)ccc3cc2C#N)CC1	–	–	–	–	–	–	·	·
CC(C)(C)OC(=O)N[C@@H](Cc1ccccc1)C(=O)N1CCC(C(=O)O)CC1	–	–	–	–	–	–	–	–
Cc1[nH]nc(N=CC2=C(O)CC(C)(C)CC2=O)c1-c1ccc(Cl)cc1	–	–	–	–	–	–	·	·
CCOc1cc(S(=O)(=O)Nc2ccc(Cl)cn2)ccc1F	–	+	·	–	–	–	–	–
O=C(c1ccc(NS(=O)(=O)c2cccs2)cc1)N1CCOCC1	–	–	·	–	–	–	·	·
CCC(C)NC(=O)c1cc(-c2cccs2)nc2ccccc12 (centres undefined)	–	–	–	–	–	–	·	·
CC(C)NC(=O)C1C(c2ccccc2)=Nc2ccccc2N1C(=O)c1ccc(C(F)(F)F)cc1 (centres undefined)	·	–	·	–	–	–	·	·
CC1(c2ccc(Cl)cc2Cl)NC(=O)N(CC(=O)NCCC2=CCCCC2)C1=O (centres undefined)	–	–	–	–	–	–	·	·
NC(=O)CC(NC(=O)Cc1ccc(Cl)cc1)c1ccc(NC2CCCCC2)c([N+](=O)[O-])c1 (centres undefined)	–	–	–	–	–	–	–	–
CCc1ccc(C=C2SC(=S)N(CCCC(=O)Nc3ccc(C(=O)O)cc3)C2=O)cc1	–	–	·	–	–	–	–	–
O=C(Nc1nc(-c2ccc3c(c2)OCCO3)cs1)c1ccco1	–	–	·	–	–	–	·	·
Cc1cc(S(=O)(=O)N(Cc2ccccc2F)C2CC2)ccc1-n1cnnn1	–	–	–	–	–	–	–	–
CC(C)OC(=O)CCCN1C(=O)c2ccc(N)cc2C1=O	–	–	–	–	–	–	·	·
CCCCCCSc1ccc(-c2nc3cnccn3c2NC2CCCCC2)cc1	·	–	·	–	–	–	–	18.4
Cn1c(-c2cccs2)[n+](C)c2ccccc21	–	–	–	–	–	–	–	–
